The values below come from the RNAGym collection of RNA variant scans (doi:10.1126/science.aae0568).

This sample holds only a part of the variants without activity. Where only a bound is given, the exact number is not on record here.

The labels stand for the following.
B1: tRNA (parent)
chain: GUUCCGUUGGCGUAAUGGUAACGCGUCUCCCUCCUAAGGAGAAGACUGCGGGUUCGAGUCCCGUACGGAACG

This series covers variants of B1. Kind of series: yeast fitness relative to wild type (ratio to wild type); higher = fitter; tRNA-Arg(CCU), competitive growth, 37 C, YPD. In a few lines: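 Changes in genotype frequencies gave Darwinian fitness relative to wild type. Frequencies were read by 100-nucleotide paired-end sequencing of gene amplicons before and after pooled Saccharomyces cerevisiae strains, carrying tRNA-Arg(CCU) gene variants at the native locus, were competed in YPD at 37°C for 24 hours in six replicates. A genotype was kept only with ≥ 100 starting reads, and estimates < 0.5 were set to 0.5.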
On to G48A G51A U59C, for which the yeast fitness came out at 0.956.

Consider U47C G67A, for which the yeast fitness stood at 0.874.

For the variant C49G A65U, the yeast fitness was found to be 0.748.

C49G A65G: the yeast fitness stood at 0.957.

For the variant G48C C61A A65U, the yeast fitness came out at 0.687.

As to G48A A57G, the yeast fitness is 0.972.

In the case of U47C G56A, the yeast fitness was determined as 0.999.

As to C49G C60U A65C, the yeast fitness was no more than 0.5.

Take C49U U54C: the yeast fitness came to 0.864.

For the variant C49U U54A, the yeast fitness was 0.736.

In the case of U47C C61U A65U C66U, the yeast fitness is no more than 0.5.

For the variant G48A U54C, the yeast fitness was 0.929.

As to U47C C66U, the yeast fitness worked out at 0.963.

C49G U53A: the yeast fitness came to 0.627.

Take U47C C55U G68C: the yeast fitness amounted to 0.517.

In the case of U47A C49G A69U, the yeast fitness was determined as 0.577.

In the case of G48C U64C G67C, the yeast fitness was no more than 0.5.

Turning to C49U C62U, the yeast fitness is 0.869.

In the case of C49U C62A, the yeast fitness turned out to be 0.787.

As for U47C C60A, the yeast fitness came out at 0.603.

Regarding G48C G51A, the yeast fitness was 0.849.

As for C49A G50A C62U, the yeast fitness was found to be 0.637.

For C49G A57U G63A G67A, the yeast fitness is no more than 0.5.

Turning to G48C G50C, the yeast fitness was 0.68.

For the variant G50A C62U G63A, the yeast fitness is no more than 0.5.

For C46U U59A C61G C66U, the yeast fitness came to 0.649.

For G48A U64C, the yeast fitness is 0.816.

With G48A C66U A69C, the yeast fitness is 0.719.

As for G48C G52C C62G, the yeast fitness was no more than 0.5.

As for U47G G68U, the yeast fitness came to 0.568.

For the variant G48A G51C, the yeast fitness worked out at 0.655.

On to G48A C55A C60G, for which the yeast fitness was found to be 0.513.

Take G48C C49U C62U: the yeast fitness was 0.637.

In the case of C49A C60G A70U, the yeast fitness was no more than 0.5.

Consider U47A U59C, for which the yeast fitness was determined as 0.873.

Regarding C49U G68C, the yeast fitness was determined as 0.801.

For G48C G56C, the yeast fitness came to 0.7.

C49U C62U A69U: the yeast fitness came out at 0.948.

As to G48A C60G A70C, the yeast fitness was no more than 0.5.

Consider U47C A70U, for which the yeast fitness was 0.955.

U47C A70C: the yeast fitness came to 1.07.

On to C49U, for which the yeast fitness stood at 0.995.

Turning to C49G, the yeast fitness was determined as 0.99.

C49A: the yeast fitness came to 0.759.

As for G50A C55A C66A, the yeast fitness was determined as 0.543.

Turning to G48U, the yeast fitness worked out at 1.03.

As for G48C, the yeast fitness turned out to be 0.977.

For G48A, the yeast fitness came out at 0.982.

As for U47A G48C G56A, the yeast fitness is no more than 0.5.

In the case of U47A C60U G63C A69U, the yeast fitness is no more than 0.5.

For G48A C61A, the yeast fitness is 0.682.

For the variant G48A C61U, the yeast fitness was 1.04.

As to G48A C55U A65C, the yeast fitness came to 0.627.

For U47A C61U, the yeast fitness is 0.948.

With C49U U54C C55G, the yeast fitness was found to be 0.548.

With U47A C55G C61U, the yeast fitness came to 0.522.

In the case of G48A C60G G63C, the yeast fitness is no more than 0.5.

For the variant U47C C49U, the yeast fitness turned out to be 0.987.

On to U47C C49A, for which the yeast fitness amounted to 0.65.

As to G48A C62A, the yeast fitness is 0.978.

Take G48C G52C G63C: the yeast fitness is no more than 0.5.

With C49G C61A, the yeast fitness turned out to be 0.808.

As for C49G C61U, the yeast fitness was 0.719.

In the case of C49G G68C, the yeast fitness turned out to be 0.704.

For C49G G68A, the yeast fitness stood at 0.953.

Consider G50A, for which the yeast fitness was found to be 1.

On to U47A C55G, for which the yeast fitness is 0.684.

For C49A A57U A70C, the yeast fitness came to 0.518.

For G48C C49U A65U A69U, the yeast fitness was no more than 0.5.

Take C46U U64C: the yeast fitness worked out at 1.01.

Consider C46U U64A, for which the yeast fitness amounted to 1.03.

Turning to C49A A65G, the yeast fitness was determined as 0.625.

Take C49A A65U: the yeast fitness was determined as 0.962.

Take U47A G50C: the yeast fitness is 0.69.

Consider U47A A57U, for which the yeast fitness came out at 0.655.

On to C49A C60A A70C, for which the yeast fitness was no more than 0.5.

As for U47A G48C G67C, the yeast fitness came to 0.538.

Take C49A A70U: the yeast fitness was 0.714.

Regarding G50A C61G, the yeast fitness was determined as 0.737.

For U47G G51A, the yeast fitness turned out to be 0.588.

C49A G56C G67A: the yeast fitness was no more than 0.5.

As to G48C A57C, the yeast fitness worked out at 0.594.

In the case of U47C G52A C61G, the yeast fitness was no more than 0.5.

Consider U47C U53C A57C, for which the yeast fitness was no more than 0.5.

For U47C U53A, the yeast fitness was 0.604.

In the case of G50A C55G C62A, the yeast fitness came to 0.654.

Take U47C A57U A65U: the yeast fitness is 0.567.

C49G C66G: the yeast fitness stood at 0.647.

Turning to C49G C66U, the yeast fitness amounted to 0.781.

As for C49A C62U A65G, the yeast fitness is no more than 0.5.

C49G G63A: the yeast fitness is 0.86.

Take C49G G63C: the yeast fitness amounted to 0.967.

For C49A G63U U64C, the yeast fitness is no more than 0.5.

As to C49U C55U C61U, the yeast fitness amounted to 0.559.

Regarding G48A G52A G67C, the yeast fitness amounted to 0.536.

Take G48A G52A G67A: the yeast fitness came out at 0.648.

As for C49G G50C, the yeast fitness was 0.613.

Turning to C49G G50A, the yeast fitness came to 0.667.

For G48C A65G, the yeast fitness turned out to be 1.01.

As to G48C A65U, the yeast fitness amounted to 0.75.

For G50A A69U, the yeast fitness stood at 1.

On to U47A G68U, for which the yeast fitness came out at 0.775.

With U47A G68A, the yeast fitness amounted to 0.621.

On to U47C G68A, for which the yeast fitness was determined as 0.876.

As to C49A C62G, the yeast fitness amounted to 0.576.

On to U47G G63A, for which the yeast fitness was determined as 0.561.

With G50A C60G U64G, the yeast fitness stood at 0.521.

As to G48C G51C A57U G68C, the yeast fitness was no more than 0.5.

For G48A U59C, the yeast fitness is 0.934.

Take U47C G48C: the yeast fitness was found to be 0.797.

As to C49A G56A, the yeast fitness was found to be 0.831.

For C49G U54G A69U, the yeast fitness was no more than 0.5.

As for C49U G51C U64C G68A, the yeast fitness is no more than 0.5.

G48A G63A A65C: the yeast fitness was no more than 0.5.

C49G C66G G67C: the yeast fitness came out at 0.569.

Regarding G48A C61A G68U, the yeast fitness turned out to be 0.561.

For G48C U64A, the yeast fitness was 0.946.

For the variant G48C U64C, the yeast fitness is 1.08.

Take G48C G67U A69C: the yeast fitness was found to be 0.507.

On to G48A C61G A65C, for which the yeast fitness was no more than 0.5.

As for C49U U53A C66U A70U, the yeast fitness is no more than 0.5.

In the case of C49U C66G, the yeast fitness stood at 0.752.

Take C49U C66U: the yeast fitness was found to be 0.968.

On to C49U C66A, for which the yeast fitness is 0.815.

Consider C49U G67U A69C, for which the yeast fitness amounted to 0.542.

G48A G52C U54C C66U: the yeast fitness is no more than 0.5.

Regarding U47G A70C, the yeast fitness was determined as 0.685.

Consider U47A A70C, for which the yeast fitness stood at 0.842.

In the case of C49G G56A A65C, the yeast fitness amounted to 0.543.

As for C49G A57U C61G, the yeast fitness turned out to be 0.516.

Turning to C46U U47A G68C, the yeast fitness was 0.558.

On to G48A G58C, for which the yeast fitness came to 0.979.

Consider C46U U47G, for which the yeast fitness is 0.823.

Regarding C46U U47C, the yeast fitness is 0.911.

As to C49U G63C G67C, the yeast fitness was determined as 0.53.

C49G A57G: the yeast fitness was 0.719.

C49G A57C: the yeast fitness is 0.656.

In the case of C49G A57U, the yeast fitness amounted to 0.792.

Turning to C49A G68U, the yeast fitness stood at 0.723.

For the variant C49A G68C, the yeast fitness was 0.578.

Regarding C49A G68A, the yeast fitness was found to be 0.64.

For C49U G52C, the yeast fitness is 0.547.

As for C49A U64C, the yeast fitness worked out at 0.86.

For the variant G48C C62U A69C, the yeast fitness was 0.701.

In the case of G48A C62G A69U, the yeast fitness amounted to 1.03.

With U47C G52C, the yeast fitness turned out to be 0.612.

In the case of U47C C60A C61G A69U, the yeast fitness is no more than 0.5.

In the case of U47A G58C, the yeast fitness turned out to be 1.06.

Consider G48C C49U U54G C66A, for which the yeast fitness was 0.624.

As to G48C C61G, the yeast fitness stood at 0.629.

As for U47C G63C C66U, the yeast fitness was no more than 0.5.

Take G48A G63C: the yeast fitness was 0.89.

As to U47A C55G G68A, the yeast fitness was no more than 0.5.

For G48C G68A, the yeast fitness turned out to be 0.846.

As to U47C A69U, the yeast fitness worked out at 1.08.

Turning to U47A A69U, the yeast fitness stood at 0.984.

Take C49A G50A: the yeast fitness was determined as 0.672.

Take C49A G50U: the yeast fitness came out at 0.694.

Regarding U47C G51C U59C, the yeast fitness was no more than 0.5.

Regarding C49A G50U C62U, the yeast fitness is no more than 0.5.

Regarding G50A C66U A69C, the yeast fitness was found to be 0.531.

Regarding G50A G51C, the yeast fitness stood at 0.585.

On to G50A G51U, for which the yeast fitness stood at 0.664.

With C49G C66A G67U, the yeast fitness was no more than 0.5.

U47C U59A: the yeast fitness worked out at 0.961.

In the case of C49A C61U A65G, the yeast fitness came to 0.568.

Consider G48C G63A, for which the yeast fitness came to 0.877.
